How the values were obtained:
[1] = Drug uptake in BALB/cAnNCrlCrlj mouse Goblet cells at 0.5 umol/kg administered intranasally measured at 24 hrs by microautoradiographic analysis; type: ADME, BALB/cAnNCrlCr; settings: in vivo, inhaled_or_intranasal
[2] = Drug uptake in BALB/cAnNCrlCrlj mouse pulmonary alveoli at 0.5 umol/kg administered intranasally measured at 24 hrs by microautoradiographic analysis; type: ADME, BALB/cAnNCrlCr; settings: in vivo, inhaled_or_intranasal
[3] = test system: Blood; assay: Drug uptake in BALB/cAnNCrlCrlj mouse pulmonary arterial blood at 0.5 umol/kg administered intranasally measured at 24 hrs by microautoradiographic analysis; type: ADME, tissue-based, BALB/cAnNCrlCr; settings: in vivo, inhaled_or_intranasal
[4] = Drug uptake in BALB/cAnNCrlCrlj mouse bronchial gland at 0.5 umol/kg administered intranasally measured at 24 hrs by microautoradiographic analysis; type: ADME, BALB/cAnNCrlCr; settings: in vivo, inhaled_or_intranasal
[5] = Drug uptake in BALB/cAnNCrlCrlj mouse cuboidal epithelial cells at 0.5 umol/kg administered intranasally measured at 24 hrs by microautoradiographic analysis; type: ADME, cell-based, BALB/cAnNCrlCr, Epithelial cell; settings: in vivo, inhaled_or_intranasal
[6] = Drug uptake in BALB/cAnNCrlCrlj mouse ciliated columnar epithelial cells at 0.5 umol/kg administered intranasally measured at 24 hrs by microautoradiographic analysis; type: ADME, cell-based, BALB/cAnNCrlCr, Epithelial cell; settings: in vivo, inhaled_or_intranasal
[7] = test system: Lung; assay: Drug uptake in lung of BALB/cAnNCrlCrlj mouse at 0.5 umol/kg administered intranasally measured at 0.25 hrs by microautoradiographic analysis; type: ADME, tissue-based, BALB/cAnNCrlCr; settings: in vivo, inhaled_or_intranasal
[8] = Drug uptake in BALB/cAnNCrlCrlj mouse terminal bronchiole at 0.5 umol/kg administered intranasally measured at 24 hrs by microautoradiographic analysis; type: ADME, tissue-based, BALB/cAnNCrlCr; settings: in vivo, inhaled_or_intranasal
[9] = Drug uptake in bronchi of BALB/cAnNCrlCrlj mouse at 0.5 umol/kg administered intranasally measured at 0.25 hrs by microautoradiographic analysis; type: ADME, BALB/cAnNCrlCr, Bronchus; settings: in vivo, inhaled_or_intranasal
[10] = Drug uptake in BALB/cAnNCrlCrlj mouse alveolar bronchiole at 0.5 umol/kg administered intranasally measured at 24 hrs by microautoradiographic analysis; type: ADME, BALB/cAnNCrlCr; settings: in vivo, inhaled_or_intranasal
[11] = Tmax in BALB/cAnNCrlCrlj mouse plasma at 0.5 umol/kg administered intranasally; type: ADME, cell-free; settings: inhaled or intranasal
Procedure, shortened: (§1)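 Female BALB/c mice (7 weeks old) received a single intranasal dose of 0.5 μmol/kg at 2.5 ml/kg, with N=3–4 per time point up to 24 h. Plasma, BAL fluid (3 × 1 ml PBS pH 7.4) and lung homogenate were taken, and AEBSF was added to a final 5 mM. LO and laninamivir were measured by LC-MS/MS. ELF levels were corrected using the urea ratio between plasma and BAL. Non-compartmental analysis on mean concentrations gave Cmax/Tmax by observation, t1/2 from ≥3 terminal log points, and AUClast by the trapezoidal method.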

[12] = test system: Lung; assay: AUClast in BALB/cAnNCrlCrlj mouse lung at 0.5 umol/kg administered intranasally; type: ADME; settings: in vivo, inhaled_or_intranasal; procedure, shortened: as §1
[13] = Cmax in BALB/cAnNCrlCrlj mouse plasma treated with laninamivir octanoate at 0.5 umol/kg administered intranasally; type: ADME, cell-free; parameters: dose 0.5 umol/kg, route nasal; settings: inhaled or intranasal; procedure, shortened: as §1
[14] = Drug level in primary cultured BALB/c mouse airway epithelial cells treated with laninamivir octanoate at 50 uM measured at 24 hrs by LC-MS/MS analysis; type: ADME, cell-based; settings: epithelial cell
Procedure, shortened: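 Confluent primary BALB/c airway epithelial cells were loaded with 50 μM LO for 60 min and then washed. They were then incubated in drug-free medium at 37°C for up to 24 h, with the medium fully replaced at each sampling point. Cells were washed with ice-cold PBS and lysed. LO and laninamivir in medium and cells were measured by LC-MS/MS and normalized to Lowry protein, in triplicate. Release and hydrolysis rate constants were obtained by first-order compartmental modelling.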

[15] = Tmax in BALB/cAnNCrlCrlj mouse plasma treated with laninamivir octanoate at 0.5 umol/kg administered intranasally; type: ADME, cell-free; settings: inhaled or intranasal; procedure, shortened: as §1
[16] = Drug uptake in BALB/cAnNCrlCrlj mouse epithelial lining fluid treated with laninamivir octanoate at 0.5 umol/kg administered intranasally measured at 24 hrs by LC-MS/MS analysis; type: ADME, tissue-based; settings: inhaled or intranasal, read-out: Drug uptake
Procedure, shortened: (§2)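 Female BALB/c mice were dosed intranasally at 0.5 μmol/kg (2.5 ml/kg), N=3–4 per time point. At each sampling time, blood was taken by cardiac puncture, BAL was done with 3 × 1 ml PBS, and lungs were homogenized in 50% acetonitrile. LO and laninamivir were quantified by LC-MS/MS, calibrated over 1–100 ng/ml and 0.5–100 ng/ml respectively. ELF concentration was calculated as CBAL × (urea in plasma / urea in BAL).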

[17] = Tmax in BALB/cAnNCrlCrlj mouse epithelial lining fluid treated with laninamivir octanoate at 0.5 umol/kg administered intranasally; type: ADME, tissue-based; settings: inhaled or intranasal; procedure, shortened: as §1
[18] = AUClast in BALB/cAnNCrlCrlj mouse plasma at 0.5 umol/kg administered intranasally; type: ADME, cell-free; parameters: dose 0.5 umol/kg, time 0 - last, route nasal; settings: inhaled or intranasal; procedure, shortened: as §1
[19] = AUClast in BALB/cAnNCrlCrlj mouse epithelial lining fluid treated with laninamivir octanoate at 0.5 umol/kg administered intranasally; type: ADME, tissue-based; parameters: dose 0.5 umol/kg, time 0 - last, route nasal; settings: inhaled or intranasal; procedure, shortened: as §1
[20] = Drug level in primary cultured BALB/c mouse airway epithelial cells treated with laninamivir octanoate at 50 uM measured up 60 to 90 mins by LC-MS/MS analysis; type: ADME, cell-based; settings: epithelial cell
Procedure, shortened: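 Primary airway epithelial cells from BALB/c mice were obtained by collagenase digestion and negative immunomagnetic selection, then grown to confluence on collagen I. Cells were pre-incubated 30 min in serum-free F-12K. For the time course they were exposed to 50 μM LO for up to 120 min; for concentration dependence, to 10–1000 μM LO for 60 min, at 37°C. After ice-cold PBS washes and Triton lysis, intracellular LO and laninamivir were measured by LC-MS/MS and normalized to Lowry protein, in triplicate.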

[21] = test system: Plasma; assay: Drug uptake in BALB/cAnNCrlCrlj mouse plasma at 0.5 umol/kg administered intranasally measured after 8 hrs by LC-MS/MS analysis; type: ADME, cell-free; settings: inhaled_or_intranasal; procedure, shortened: as §2
[22] = Elimination half life in BALB/cAnNCrlCrlj mouse lung at 0.5 umol/kg administered intranasally; type: ADME, tissue-based; settings: BALB/cAnNCrlCrlj, lung, inhaled or intranasal, 0.5 umol/kg, read-out: beta t1/2 (converted); procedure, shortened: as §1
[23] = test system: Lung; assay: Cmax in BALB/cAnNCrlCrlj mouse lung treated with laninamivir octanoate at 0.5 umol/kg administered intranasally; type: ADME; parameters: dose 0.5 umol/kg, route nasal; settings: in vivo, inhaled_or_intranasal; procedure, shortened: as §1
[24] = AUClast in BALB/cAnNCrlCrlj mouse plasma treated with laninamivir octanoate at 0.5 umol/kg administered intranasally; type: ADME, cell-free; parameters: dose 0.5 umol/kg, time 0 - last, route nasal; settings: inhaled or intranasal; procedure, shortened: as §1
[25] = Tmax in BALB/cAnNCrlCrlj mouse lung treated with laninamivir octanoate at 0.5 umol/kg administered intranasally; type: ADME; settings: inhaled or intranasal; procedure, shortened: as §1
[26] = Drug uptake in BALB/cAnNCrlCrlj mouse epithelial lining fluid at 0.5 umol/kg administered intranasally measured at 4 hrs by LC-MS/MS analysis; type: ADME, tissue-based; settings: inhaled or intranasal, read-out: Drug uptake; procedure, shortened: as §2
[27] = AUClast in BALB/cAnNCrlCrlj mouse epithelial lining fluid at 0.5 umol/kg administered intranasally; type: ADME, tissue-based; parameters: dose 0.5 umol/kg, route nasal, time 0 - last; settings: inhaled or intranasal; procedure, shortened: as §1
[28] = test system: Lung; assay: Drug concentration in BALB/cAnNCrlCrlj mouse lung treated with laninamivir octanoate at 0.5 umol/kg administered intranasally measured at 24 hrs; settings: in vivo, inhaled_or_intranasal
[29] = Cmax in BALB/cAnNCrlCrlj mouse plasma at 0.5 umol/kg administered intranasally; type: ADME, cell-free; parameters: dose 0.5 umol/kg, route nasal; settings: inhaled or intranasal; procedure, shortened: as §1
[30] = Drug uptake in BALB/cAnNCrlCrlj mouse epithelial lining fluid treated with laninamivir octanoate at 0.5 umol/kg administered intranasally measured at 4 hrs by LC-MS/MS analysis; type: ADME; settings: inhaled or intranasal, read-out: Drug uptake; procedure, shortened: as §2
[31] = Elimination half life in human treated with laninamivir octanoate administered intranasally; type: ADME, organism-based; settings: in vivo, inhaled or intranasal, read-out: beta t1/2 (converted)
[32] = Tmax in BALB/cAnNCrlCrlj mouse epithelial lining fluid at 0.5 umol/kg administered intranasally; type: ADME, tissue-based; settings: inhaled or intranasal; procedure, shortened: as §1
[33] = Tmax in human treated with laninamivir octanoate at 40 mg administered intranasally; type: ADME, organism-based; settings: in vivo, inhaled or intranasal
[34] = Cmax in BALB/cAnNCrlCrlj mouse epithelial lining fluid at 0.5 umol/kg administered intranasally; type: ADME, tissue-based; parameters: dose 0.5 umol/kg, route nasal; settings: inhaled or intranasal; procedure, shortened: as §1
[35] = test system: Lung; assay: AUClast in BALB/cAnNCrlCrlj mouse lung treated with laninamivir octanoate at 0.5 umol/kg administered intranasally; type: ADME; settings: in vivo, inhaled_or_intranasal; procedure, shortened: as §1
[36] = Cmax in BALB/cAnNCrlCrlj mouse epithelial lining fluid treated with laninamivir octanoate at 0.5 umol/kg administered intranasally; type: ADME; parameters: dose 0.5 umol/kg, route nasal; settings: inhaled or intranasal; procedure, shortened: as §1
[37] = Elimination half life in BALB/cAnNCrlCrlj mouse epithelial lining fluid at 0.5 umol/kg administered intranasally; type: ADME, tissue-based; settings: BALB/cAnNCrlCrlj, epithelial lining fluid, inhaled or intranasal, 0.5 umol/kg, read-out: beta t1/2 (converted); procedure, shortened: as §1
[38] = Lipophilicity, log D of the compound at pH 7.4; type: physicochemical; settings: buffer
[39] = Elimination half life in BALB/cAnNCrlCrlj mouse epithelial lining fluid treated with laninamivir octanoate at 0.5 umol/kg administered intranasally; type: ADME; settings: inhaled or intranasal, read-out: beta t1/2 (converted); procedure, shortened: as §1
[40] = Elimination half life in BALB/cAnNCrlCrlj mouse plasma treated with laninamivir octanoate at 0.5 umol/kg administered intranasally; type: ADME, cell-free; settings: inhaled or intranasal, read-out: beta t1/2 (converted); procedure, shortened: as §1
[41] = test system: Lung; assay: Drug uptake in BALB/cAnNCrlCrlj mouse lung at 0.5 umol/kg administered intranasally measured at 24 hrs by LC-MS/MS analysis; type: ADME, tissue-based; settings: in vivo, inhaled_or_intranasal; procedure, shortened: as §2
[42] = Tmax in BALB/cAnNCrlCrlj mouse lung at 0.5 umol/kg administered intranasally; type: ADME; settings: inhaled or intranasal; procedure, shortened: as §1
[43] = Elimination half life in BALB/cAnNCrlCrlj mouse lung treated with laninamivir octanoate at 0.5 umol/kg administered intranasally; type: ADME, tissue-based; settings: inhaled or intranasal, read-out: beta t1/2 (converted); procedure, shortened: as §1
[44] = test system: Lung; assay: Cmax in BALB/cAnNCrlCrlj mouse lung at 0.5 umol/kg administered intranasally; type: ADME; parameters: dose 0.5 umol/kg, route nasal; settings: in vivo, inhaled_or_intranasal; procedure, shortened: as §1

## CCCCCCCC(=O)OC[C@@H](O)[C@@H](OC)[C@@H]1OC(C(=O)O)=C[C@H](N[14C](=N)N)[C@H]1NC(C)=O
[1]
  Drug uptake: Active
[2]
  Drug uptake: Active
[3]
  Drug uptake: Active
[4]
  Drug uptake: Active
[5]
  Drug uptake: Active
[6]
  Drug uptake: Active
[7]
  Drug uptake: Active
[8]
  Drug uptake: Active
[9]
  Drug uptake: Active
[10]
  Drug uptake: Active

## CO[C@@H]([C@@H]1OC(C(=O)O)=C[C@H](NC(=N)N)[C@H]1NC(C)=O)[C@H](O)CO [LANINAMIVIR]
[11]
  Tmax: 0.5 h
[12]
  AUClast: 9890 pmol·h/g
[13]
  Cmax: 181 nM
[14]
  Drug metabolism: metabolite_detected
[15]
  Tmax: 1 h
[16]
  concentration at 24 h: 842 nM
[17]
  Tmax: 1 h
[18]
  AUC(0-t): 0.782 µM·h
[19]
  AUC(0-t): 26.5 µM·h
[20]
  Drug metabolism: metabolite_detected
[21]
  Drug uptake: Not Active
[22]
  half-life: 25 h
[23]
  Cmax: 4350 pmol/g
[24]
  AUC(0-t): 0.445 µM·h
[25]
  Tmax: 6 h
[26]
  concentration at 4 h: 51.3 nM
[27]
  AUC(0-t): 19.6 µM·h
[28]
  concentration at 24 h: 2680 pmol/g
[29]
  Cmax: 478 nM
[30]
  concentration at 4 h: 1150 nM
[31]
  half-life: 72 h
[32]
  Tmax: 1.98 min
[33]
  Tmax: 4 h
[34]
  Cmax: 19900 nM
[35]
  AUClast: 75800 pmol·h/g
[36]
  Cmax: 1520 nM
[37]
  half-life: 25.4 h
[38]
  logD: -2.18
[39]
  half-life: 25.1 h
[40]
  half-life: 13.1 h
[41]
  Drug uptake: 282 pmol/g
[42]
  Tmax: 0.25 h
[43]
  half-life: 30.9 h
[44]
  Cmax: 1020 pmol/g

Source: ChEMBL document CHEMBL3526090, “Pharmacokinetic mechanism involved in the prolonged high retention of laninamivir in mouse respiratory tissues after intranasal administration of its prodrug laninamivir octanoate” (Drug Metab Dispos, 2013)
